Assay outcomes: PubChem BioAssay, several laboratories
STAT1 act – STAT1 signaling activators, primary screen, cell-based, HTS, luciferase reporter. AID 932, 2007. NIH 3T3 STAT1-luciferase reporter, IFN-gamma, luminescence; 100% = IFN-gamma alone, no compound. hit rate 2.6% among 200,000. activation (% of control), % at 5.5 µM;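 active = activation above the screen-wide mean activation plus 3 SD, cut at about 130% in these data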;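 also: raw ratio to IFN-gamma control signal so 100% means no change and 0% no light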
STAT3 inh-1 – IL-6 driven STAT3 reporter inhibitors, primary screen, U3A cells, luciferase, luminescence, MLSCN library | IL-6 STAT3-luciferase reporter; host cell line lacks STAT1 | inhibition, % at 5.5 µM | hit rate 0.89% among 190,000;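 active = inhibition above the mean inhibition across all screened compounds plus 3 SD, cut at about 44% in these data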;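 also: 0% = DMSO only wells and 100% = 100 µM nifuroxazide control wells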
NF-kB expr up – activators of NF-kB expression in neurons, primary screen, cell-based, HTS; fold change at 12.5 µM; hit rate 1.6% among 190,000; human neuronal cells, NF-kB reporter expression; stronger effect = higher value; in the data active = fold change above about 3.3
APP 5'UTR act – activators of APP 5'UTR luciferase reporter, primary screen, SH-SY5Y cells; activation, % at 2 µM; hit rate 1% among 190,000; SH-SY5Y APP 5'UTR luciferase reporter, luminescence; zero percent = DMSO vehicle wells;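 active = activation above a set limit, based on mean plus 3 SD of controls, cut at about 140% in these data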
STAT3 act – IL-6 driven STAT3 reporter potentiators, primary screen, U3A cells, luciferase, luminescence, MLSCN library; IL-6 STAT3-luciferase reporter; 100% = signal with IL-6 EC80 alone; activation (% of control), % at 5.6 µM; hit rate 0.91% among 190,000;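 active = activation above the screen-wide mean of compound activation plus 3 SD, cut at about 130% in these data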;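 also: 0% = background luminescence of wells with medium and substrate only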
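Test system: human U3A cells carrying STAT3-luciferase construct; control set: IL-6-only wells as 100% reference; timing: compound pre-incubation 1 h before IL-6, then 6 h stimulation at 37 °C; also added: IL-6 stimulus at 33 ng/mL final; evaluation: % activation versus median of IL-6-stimulated wells; detection: reporter luminescence signal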
STAT1 inh – STAT1 signaling inhibitors, primary screen, cell-based, HTS, luciferase reporter; hit rate 0.35% among 200,000; inhibition, % at 5.5 µM; NIH 3T3 STAT1-luciferase reporter, IFN-gamma, luminescence; AID 920, 2007;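 active = inhibition above a set limit, the mean inhibition across all tested compounds plus 3 SD, cut at about 34% in these data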;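 also: 0% = IFN-gamma with DMSO and 100% = IFN-gamma with 300 µM nifuroxazide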
STAT3 inh-2 – STAT3 reporter inhibitors, retest of hits, confirmation, U3A cells, luciferase, luminescence; inhibition, % at 5.7 µM; IL-6 STAT3 luciferase reporter; cell line lacks STAT1; shares compounds with STAT3 inh-1; hit rate 45% among 1,200; AID 1265, 2008;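 active = inhibition above the hit cutoff computed for the primary STAT3 screen, cut at about 44% in these data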;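 also: 0% = IL-6 plus DMSO and 100% = IL-6 plus nifuroxazide control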
NFkB inh 2 – NF-kB reporter inhibitors in human cells, confirmation, counter-screen for STAT3 inhibitor project, cell-based, HEK293T, luciferase, TNF-alpha stimulus. shares compounds with STAT3 inh-1. TNF-alpha induced. inhibition, % at 5.7 µM. hit rate 36% among 1,200. AID 1308, 2008;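 active = inhibition above the mean of solvent-only control wells plus 3 SD, cutoff set per campaign, cut at about 13% in these data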;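 also: 0% = TNF-alpha with DMSO and 100% = TNF-alpha with MG high control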
STAT1 inh STAT3c – STAT1 reporter inhibitors, IFN-gamma induced, confirmation, counter-screen for STAT3 inhibitor project, cell-based, NIH 3T3, luciferase luminescence; shares compounds with STAT3 inh-1; NIH 3T3 STAT1-luciferase reporter; inhibition, % at 5.7 µM; hit rate 27% among 1,200; AID 1317, 2008;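 active = inhibition above the mean plus 3 SD of solvent-only control wells, limit set per screening run, cut at about 16% in these data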;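 also: 0% = DMSO with IFN-gamma and 100% = nifuroxazide control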
Starred values were filed as active, the others as inactive; x = no result given; ! = not active in a repeat. An excerpt weighted towards active compounds, which were near 4.9% of everything screened.

SMILES	STAT1 act	STAT3 inh-1	NF-kB expr up	APP 5'UTR act	STAT3 act	STAT1 inh	STAT3 inh-2	NFkB inh 2	STAT1 inh STAT3c
CN(C(=O)CSc1nnc(-c2ccc(F)cc2)c2ccccc12)C1CCS(=O)(=O)C1 (stereo not drawn)	97.4	-6.9	1.08	15.4	109.0	0.9	x	x	x
O=C(c1cc2ncc(Br)cn2n1)N1CCN(C(=O)c2ccco2)CC1	105.6	-0.6	1.24	-0.9	104.0	-6.0	x	x	x
COc1cccc(CC(=O)n2nc(N)c3cc4ccc(OC)cc4nc32)c1	98.8	45.8*	1.24	-12.7	67.7	1.4	36.5	-14.3	8.1
O=C(NCc1cccnc1)c1c[nH]c2cc3c(cc2c1=O)OCCO3	94.7	60.2*	1.97	79.9	55.2	5.8	23.3	-15.1	-23.3
CCCc1nnc(NC(=O)CCC(=O)N2CCN(CCOc3ccc(C)cc3)CC2)s1	90.9	49.8*	0.74	12.0	61.9	9.9	40.2	1.9	0.5
Cc1ccc2[nH]c3c(N4CCN(Cc5ccc6c(c5)OCO6)CC4)ncnc3c2c1	71.9	54.2*	0.39	17.8	59.0	30.9	32.7	14.8*	17.4*
CCCOc1ccc(C(=O)Nc2ccc(N3CCN(C(C)=O)CC3)cc2)cc1	90.0	17.4	1.03	14.1	87.2	10.8	x	x	x
CCc1ccc(-c2nc(-c3ccncc3)no2)cc1	116.4	57.0*	3.4*	167.8*	57.5	-17.9	29.1	-14.0	-99.3
CC1C(c2ccccc2)N(C)C(c2ccccc2)C(C)C1(O)C#Cc1ccccc1 (stereo not drawn)	93.2	3.4	1.71	3.9	96.5	7.7	x	x	x
CCOc1ccc(Nc2ncnc3c2cnn3-c2ccccc2)cc1	109.9	11.2	1.03	20.9	91.0	-9.6	x	x	x
COCCn1c(C)cc(C(=O)COC(=O)c2ccc[nH]c2=O)c1C	74.8	48.0*	0.29	-1.4	59.4	28.2	2.1	-4.2	-13.9
Cc1nn(-c2ccccn2)c2c1C(=O)C(Br)CC2 (stereo not drawn)	80.8	-2.8	0.83	-15.3	103.9	19.3	x	x	x
NC(=O)CSc1nnc(Cn2cnc3ccccc32)o1	91.0	6.9	1.41	0.8	99.5	7.8	x	x	x
Cc1noc(C)c1CSCC(=O)N1CCN(c2ccc(F)cc2)CC1	75.2	45.8*	1.1	13.0	67.0	27.2	30.8	2.6	4.3
O=C(CSc1nnc2c(n1)[nH]c1ccccc12)Nc1ccc2c(c1)OCO2	99.8	14.6	1.1	18.1	92.2	0.2	x	x	x
Cc1ccc(NC(=O)CCN2C(=O)OC(C)(C)C2(C)O)cc1 (stereo not drawn)	98.1	10.0	1.13	4.8	93.5	0.5	x	x	x
CS(=O)(=O)N1N=C(c2ccco2)CC1c1ccc(Cl)cc1Cl (stereo not drawn)	101.8	9.2	0.86	0.9	96.8	-4.2	x	x	x
Cc1ccc(SCc2cn3c(C)csc3n2)cc1	125.5	54.2*	5.73*	198.7*	55.2	-27.8	22.4	-20.7	-70.1
COCCCNC(=O)Cn1cc(C(C)=O)c2ccccc21	101.7	11.7	1.22	-5.7	91.4	0.3	x	x	x
COc1ccc2c(Cl)c(C(=O)NCC3CCCO3)sc2c1Cl (stereo not drawn)	109.4	2.5	1.31	17.9	96.1	-7.4	x	x	x
